Reference: ChEMBL document CHEMBL3792275 (Bioorg Med Chem Lett, 2016)
Activity calls are given as the source filed them. The rule behind the calls is not given here.

How the values were obtained:
[1] = biological target: MMP-2/MMP-9 (Homo sapiens) (UniProt P08253+P14780); assay: Selectivity ratio of IC50 for human recombinant MMP9 to IC50 for human recombinant MMP2
Outline: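 IC50 values against MMP-2 and MMP-9 were each measured by a fluorimetric enzyme assay, with a reference inhibitor run alongside as positive control. The selectivity ratio is the MMP-9 IC50 divided by the MMP-2 IC50.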

[2] = biological target: 72 kDa type IV collagenase (Homo sapiens, UniProt P08253); assay: Inhibition of human recombinant MMP2 using Mca-Pro-Leu-Gly-Leu-Dpa-Ala-Arg-NH2 as substrate preincubated for 60 mins followed by substrate addition by fluorimetric analysis
Chain of 72 kDa type IV collagenase (P08253 whole entry): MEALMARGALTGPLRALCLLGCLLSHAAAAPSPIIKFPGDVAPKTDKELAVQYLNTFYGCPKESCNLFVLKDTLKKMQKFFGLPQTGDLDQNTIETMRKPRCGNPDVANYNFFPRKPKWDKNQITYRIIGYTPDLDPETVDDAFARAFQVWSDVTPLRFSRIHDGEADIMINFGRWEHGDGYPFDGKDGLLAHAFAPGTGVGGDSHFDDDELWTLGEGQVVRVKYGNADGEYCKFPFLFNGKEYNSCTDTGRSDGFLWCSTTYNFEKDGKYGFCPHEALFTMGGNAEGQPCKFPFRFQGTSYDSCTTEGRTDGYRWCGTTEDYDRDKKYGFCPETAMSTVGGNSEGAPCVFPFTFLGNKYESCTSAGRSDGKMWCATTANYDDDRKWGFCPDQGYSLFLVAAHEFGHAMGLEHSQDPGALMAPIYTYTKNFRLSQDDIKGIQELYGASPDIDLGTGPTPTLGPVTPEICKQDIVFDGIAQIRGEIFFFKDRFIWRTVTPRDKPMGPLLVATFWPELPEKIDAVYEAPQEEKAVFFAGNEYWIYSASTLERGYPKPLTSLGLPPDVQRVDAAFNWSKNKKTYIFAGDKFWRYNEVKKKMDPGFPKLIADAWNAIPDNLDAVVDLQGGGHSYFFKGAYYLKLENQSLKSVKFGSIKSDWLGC

[3] = biological target: Matrix metalloproteinase-9 (Homo sapiens, UniProt P14780); assay: Inhibition of human recombinant MMP9 using Mca-Pro-Leu-Gly-Leu-Dpa-Ala-Arg-NH2 as substrate preincubated for 60 mins followed by substrate addition by fluorimetric analysis
Chain of Matrix metalloproteinase-9 (P14780 whole entry): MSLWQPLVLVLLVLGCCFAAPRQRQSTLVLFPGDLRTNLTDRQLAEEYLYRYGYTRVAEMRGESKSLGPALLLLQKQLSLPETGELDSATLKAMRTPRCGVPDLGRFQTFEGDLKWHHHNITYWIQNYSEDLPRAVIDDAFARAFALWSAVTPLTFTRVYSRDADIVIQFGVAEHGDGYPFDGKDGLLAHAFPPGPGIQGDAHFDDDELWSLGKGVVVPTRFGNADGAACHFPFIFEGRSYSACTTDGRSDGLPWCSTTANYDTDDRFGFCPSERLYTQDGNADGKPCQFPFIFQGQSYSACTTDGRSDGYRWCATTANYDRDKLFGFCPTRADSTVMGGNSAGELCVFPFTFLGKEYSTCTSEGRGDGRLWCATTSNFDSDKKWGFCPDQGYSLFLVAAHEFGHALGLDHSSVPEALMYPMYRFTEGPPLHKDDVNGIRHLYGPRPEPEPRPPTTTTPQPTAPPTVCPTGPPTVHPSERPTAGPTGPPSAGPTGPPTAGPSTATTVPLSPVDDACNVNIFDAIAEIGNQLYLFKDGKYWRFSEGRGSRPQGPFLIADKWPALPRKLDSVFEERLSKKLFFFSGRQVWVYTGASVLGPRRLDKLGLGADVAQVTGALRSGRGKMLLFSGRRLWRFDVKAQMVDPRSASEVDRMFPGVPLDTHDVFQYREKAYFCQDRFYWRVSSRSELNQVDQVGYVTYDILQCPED

[4] = Terminal half life in Sprague-Dawley rat at 10 mg/kg, po by LC-MS/MS method; type: ADME, organism-based; conditions: in vivo, read-out: beta t1/2 (converted)
Outline: (§1)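 Sprague-Dawley rats were dosed at 10 mg/kg, either intravenously or orally. AUC0-24h, AUC0-∞, Vz, t1/2z and CLz were derived for each route.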

[5] = Terminal half life in Sprague-Dawley rat at 10 mg/kg, iv by LC-MS/MS method; type: ADME, organism-based; conditions: in vivo, read-out: beta t1/2 (converted); outline: as §1
[6] = AUC (0 to 24 hrs) in Sprague-Dawley rat at 10 mg/kg, po by LC-MS/MS method; type: ADME, organism-based; set-up: dose 10 mg/kg, time < 24 hr, route oral; conditions: in vivo
HEY [7] = assay: Antiinvasive activity in human HEY cells assessed as reduction in number of cells invading matrigel membrane at 50 uM after 24 hrs by crystal violet staining-based Transwell assay; type: functional; set-up: scale not given: the % may be the effect or the level left
Outline: (§2)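 Human ovarian cancer HEY cells were tested in a matrigel-based Transwell invasion assay, with cells invading the matrigel membrane and migrating from the upper to the lower chamber. Treatment was at 12.5, 25 and 50 µM for 24 h, with a DMSO control. Cells per view were counted after crystal violet staining. Treated groups were compared with control by t test.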

[8] = Lipid-water partition coefficient, logP of compound; type: physicochemical
HEY [9] = assay: Antimigratory activity in human HEY cells at 50 uM after 24 hrs by crystal violet staining-based Transwell assay; type: functional; outline: as §2
HEY [10] = assay: Cytotoxicity against human HEY cells at 6.25 to 100 uM after 48 hrs by MTT assay relative to control; type: cell-based
Outline: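 HEY cell viability was measured by MTT assay after exposure to 6.25–100 µM, with DMSO as control. Medium was checked by microscope for solid particles.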

[11] = AUC (0 to infinity) in Sprague-Dawley rat at 10 mg/kg, po after 15 mins to 24 hrs by LC-MS/MS method; type: ADME, organism-based; set-up: dose 10 mg/kg, route oral, time infinity; conditions: in vivo
[12] = Apparent volume of distribution in Sprague-Dawley rat at 10 mg/kg, iv after 15 mins to 24 hrs by LC-MS/MS method; type: ADME, organism-based; conditions: in vivo, read-out: Vz (converted); outline: as §1
[13] = Oral bioavailability in Sprague-Dawley rat at 10 mg/kg by LC-MS/MS method; type: ADME, organism-based; conditions: in vivo
[14] = Apparent clearance in Sprague-Dawley rat at 10 mg/kg, po after 15 mins to 24 hrs by LC-MS/MS method; type: ADME, organism-based; conditions: in vivo, read-out: CL(app) (converted); outline: as §1
HEY [15] = assay: Antimigratory activity in human HEY cells after 24 hrs by crystal violet staining-based Transwell assay; type: functional, cell-based; outline: as §2
[16] = AUC (0 to infinity) in Sprague-Dawley rat at 10 mg/kg, iv after 15 mins to 24 hrs by LC-MS/MS method; type: ADME, organism-based; set-up: dose 10 mg/kg, time infinity, route intravenous; conditions: in vivo
Rattus norvegicus = assay: Apparent volume of distribution in Sprague-Dawley rat at 10 mg/kg, po after 15 mins to 24 hrs by LC-MS/MS method; type: ADME, organism-based; conditions: in vivo; outline: as §1
HEY [17] = assay: Antiinvasive activity in human HEY cells assessed as reduction in number of cells invading matrigel membrane after 24 hrs by crystal violet staining-based Transwell assay; type: functional, cell-based; outline: as §2
[18] = AUC (0 to 24 hrs) in Sprague-Dawley rat at 10 mg/kg, iv by LC-MS/MS method; type: ADME, organism-based; set-up: time < 24 hr, dose 10 mg/kg, route intravenous; conditions: in vivo
[19] = Apparent clearance in Sprague-Dawley rat at 10 mg/kg, iv after 15 mins to 24 hrs by LC-MS/MS method; type: ADME, organism-based; conditions: in vivo, read-out: CL(app) (converted); outline: as §1

| Structure (SMILES) | Ratio IC50 [1] | IC50 [2] [nM] | IC50 [3] [nM] | also measured |
| --- | --- | --- | --- | --- |
| CNC(=O)[C@H](Cc1c[nH]c2ccccc12)NC(=O)[C@@H](CC(=O)Nc1cccc(N)c1)CC(C)C | 6.59 | 2.05 | 13.5 | – |
| CNC(=O)[C@H](Cc1c[nH]c2ccccc12)NC(=O)[C@@H](CC(=O)Nc1ccc(Br)cc1N)CC(C)C | 1.25 | 21.8 | 27.3 | – |
| CNC(=O)[C@H](Cc1c[nH]c2ccccc12)NC(=O)[C@@H](CC(=O)Nc1ccc(C(F)(F)F)cc1N)CC(C)C | inactive | > 10000 | > 10000 | – |
| CNC(=O)[C@H](Cc1c[nH]c2ccccc12)NC(=O)[C@@H](CC(=O)Nc1ccccc1NC(C)=O)CC(C)C | inactive | > 10000 | 155 | – |
| CNC(=O)[C@H](Cc1c[nH]c2ccccc12)NC(=O)[C@@H](CC(=O)NO)CC(C)C [ILOMASTAT] | – | – | – | half-life [5]: 0.25 h; logP [8]: 1.04; Vd [12]: 1.43 L/kg; bioavailability [13]: 0%; AUC(0-inf) [16]: 2510 ng·h/mL; AUC(0-t) at 24 h [18]: 2510 ng·h/mL; clearance [19]: 66.5 mL/min/kg |

Further lines, with some results ahead:

| Ratio IC50 [1] | IC50 [2] [nM] | IC50 [3] [nM] | Structure (SMILES) | also measured |
| --- | --- | --- | --- | --- |
| 3.52 | 2.2 | 7.75 | CNC(=O)[C@H](Cc1c[nH]c2ccccc12)NC(=O)[C@@H](CC(=O)Nc1ccc(F)cc1N)CC(C)C | – |
| inactive | > 10000 | > 10000 | CNC(=O)[C@H](Cc1c[nH]c2ccccc12)NC(=O)[C@@H](CC(=O)Nc1ccc(C(=O)c2ccccc2)cc1N)CC(C)C | – |
| inactive | > 10000 | 7300 | CNC(=O)[C@H](Cc1c[nH]c2ccccc12)NC(=O)[C@@H](CC(=O)Nc1ccc(C)cc1N)CC(C)C | – |
| 8310 | 0.19 | 1580 | CNC(=O)[C@H](Cc1c[nH]c2ccccc12)NC(=O)[C@@H](CC(=O)Nc1ccccc1N)CC(C)C | half-life [4]: 5.64 h; half-life [5]: 7.88 h; AUC(0-t) at 24 h [6]: 36.2 ng·h/mL; Activity (HEY [7]): 84.6%; logP [8]: 1.91; Activity (HEY [9]): 84.6%; Activity (HEY [10]): Non-toxic; AUC(0-inf) [11]: 140 ng·h/mL; Vd [12]: 35.8 L/kg; bioavailability [13]: 4%; CL/F [14]: 1190 mL/min/kg; Activity (HEY [15]): Dose-dependent effect; AUC(0-inf) [16]: 3210 ng·h/mL; Vz (Rattus norvegicus): 579.41 L/kg; Activity (HEY [17]): Dose-dependent effect; AUC(0-t) at 24 h [18]: 3070 ng·h/mL; clearance [19]: 52.2 mL/min/kg |
